In experiment [1] the test system is Rattus norvegicus. Briefly: In vivo motor activity determined in rat at 1.7 mg/kg of ip administration. The following applies: route intraperitoneal. In kind it is functional. The procedure, abridged:
(§1)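 Rats dosed i.p. against a saline-treated control group. Social interaction time (s) and total motor activity (counts) were recorded in the same social-interaction session and reported as mean ± SEM, with significance tested against saline control.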

The test system of experiment [2] is Rattus norvegicus. Briefly: Social interaction time determined in vivo rat at 1.7 mg/kg of ip administration. Type of experiment: functional. The following applies: route intraperitoneal. The method, boiled down:
as §1

In experiment [3] the test system is Rattus norvegicus. Briefly: In vivo motor activity determined in rat at 1.7 + 1 mg/kg of ip administration. In kind it is functional. The note with it: route intraperitoneal. The method, boiled down:
as §1

The subject of experiment [4] is Rattus norvegicus. Briefly: Social interaction time determined in vivo in rat at 1.7 + 1 mg/kg of ip administration. In kind it is functional. The note with it: route intraperitoneal. The procedure, abridged:
as §1

Experiment [5] has as its target T1, 5-hydroxytryptamine receptor 1A (Rattus norvegicus, UniProt P19327).
T1 sequence (P19327 whole entry): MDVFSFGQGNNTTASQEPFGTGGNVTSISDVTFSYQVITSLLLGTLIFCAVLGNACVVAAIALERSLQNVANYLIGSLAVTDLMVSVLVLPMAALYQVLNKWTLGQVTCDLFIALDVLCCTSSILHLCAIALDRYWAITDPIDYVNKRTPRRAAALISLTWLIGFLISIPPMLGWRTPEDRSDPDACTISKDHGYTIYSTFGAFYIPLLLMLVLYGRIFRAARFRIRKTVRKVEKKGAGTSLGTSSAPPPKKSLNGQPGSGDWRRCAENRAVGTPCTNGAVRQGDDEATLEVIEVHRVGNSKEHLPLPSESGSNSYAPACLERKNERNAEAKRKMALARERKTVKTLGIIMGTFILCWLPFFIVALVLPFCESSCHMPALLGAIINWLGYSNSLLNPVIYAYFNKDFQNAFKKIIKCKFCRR
Briefly: Inhibition of the 5-hydroxytryptamine 1A receptor in rat dorsal raphe.

In experiment [6] the target is 5-hydroxytryptamine receptor 1B (Rattus norvegicus, UniProt P28564). Briefly: Inhibitory concentration required against 5-hydroxytryptamine 1B receptor in rat striatum using [3H]5-HT. Type of experiment: tissue-based.
5-hydroxytryptamine receptor 1B, sequence (P28564 whole entry): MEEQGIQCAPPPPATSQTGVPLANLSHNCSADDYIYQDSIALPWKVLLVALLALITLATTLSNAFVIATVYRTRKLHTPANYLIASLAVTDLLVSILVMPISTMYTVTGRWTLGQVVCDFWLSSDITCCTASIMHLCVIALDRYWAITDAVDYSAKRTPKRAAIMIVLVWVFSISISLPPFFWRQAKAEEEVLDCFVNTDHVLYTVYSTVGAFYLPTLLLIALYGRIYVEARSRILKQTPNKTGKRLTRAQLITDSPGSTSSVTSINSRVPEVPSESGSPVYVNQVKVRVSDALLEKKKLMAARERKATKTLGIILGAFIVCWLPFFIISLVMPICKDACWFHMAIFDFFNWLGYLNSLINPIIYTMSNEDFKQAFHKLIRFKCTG
Experiment [7] addresses Serotonin 2 (5-HT2) receptor (Rattus norvegicus, UniProt P30994+P08909+P14842). Briefly: Inhibitory concentration required against 5-hydroxytryptamine 2 receptor in rat cortex using [3H]spiperone.
Experiment [8] addresses T2, Adrenergic receptor alpha-2 (Rattus norvegicus, UniProt P22086+P19328+P22909).
T2 sequence (P22086 whole entry): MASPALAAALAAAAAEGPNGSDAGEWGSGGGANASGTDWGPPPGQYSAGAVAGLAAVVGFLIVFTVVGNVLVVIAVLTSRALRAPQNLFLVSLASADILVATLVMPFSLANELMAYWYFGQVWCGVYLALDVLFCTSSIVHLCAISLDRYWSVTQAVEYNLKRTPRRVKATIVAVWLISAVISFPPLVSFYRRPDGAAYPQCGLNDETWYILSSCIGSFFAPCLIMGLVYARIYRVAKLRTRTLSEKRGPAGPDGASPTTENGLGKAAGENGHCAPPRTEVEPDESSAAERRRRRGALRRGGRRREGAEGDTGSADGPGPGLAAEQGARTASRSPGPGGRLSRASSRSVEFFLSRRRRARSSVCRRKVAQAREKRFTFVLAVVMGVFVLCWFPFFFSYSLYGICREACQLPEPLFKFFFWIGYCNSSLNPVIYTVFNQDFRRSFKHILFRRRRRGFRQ
T2 sequence (P19328 whole entry): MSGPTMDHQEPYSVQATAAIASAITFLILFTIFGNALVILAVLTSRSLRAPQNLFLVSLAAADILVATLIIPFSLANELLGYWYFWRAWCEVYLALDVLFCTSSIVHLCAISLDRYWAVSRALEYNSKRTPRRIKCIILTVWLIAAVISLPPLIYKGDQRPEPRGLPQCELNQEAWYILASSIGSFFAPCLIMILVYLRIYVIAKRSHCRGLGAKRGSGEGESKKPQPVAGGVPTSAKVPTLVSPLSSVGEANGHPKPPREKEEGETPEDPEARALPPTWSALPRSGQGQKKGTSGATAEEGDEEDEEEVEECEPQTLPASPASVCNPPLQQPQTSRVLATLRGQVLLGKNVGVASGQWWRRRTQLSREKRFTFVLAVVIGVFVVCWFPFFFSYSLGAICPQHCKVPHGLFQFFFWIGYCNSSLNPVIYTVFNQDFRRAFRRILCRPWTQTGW
T2 sequence (P22909 whole entry): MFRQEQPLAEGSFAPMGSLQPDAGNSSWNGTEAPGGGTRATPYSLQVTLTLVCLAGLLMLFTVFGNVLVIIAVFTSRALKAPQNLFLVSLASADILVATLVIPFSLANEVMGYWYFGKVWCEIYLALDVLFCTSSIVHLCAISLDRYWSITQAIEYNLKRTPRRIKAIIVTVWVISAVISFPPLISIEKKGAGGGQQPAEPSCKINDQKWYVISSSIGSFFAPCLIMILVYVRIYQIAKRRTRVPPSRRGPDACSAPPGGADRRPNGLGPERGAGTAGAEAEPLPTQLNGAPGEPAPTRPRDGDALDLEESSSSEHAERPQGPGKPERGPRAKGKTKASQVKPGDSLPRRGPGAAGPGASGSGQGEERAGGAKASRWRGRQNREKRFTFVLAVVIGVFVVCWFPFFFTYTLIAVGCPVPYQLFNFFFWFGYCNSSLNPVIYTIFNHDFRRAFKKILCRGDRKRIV
Briefly: Inhibitory concentration required against Alpha-2 adrenergic receptor in rat cortex [3H]clonidine.

Experiment [9] addresses T3, Adrenergic receptor alpha-1 (Rattus norvegicus, UniProt P15823+P23944+P43140).
T3 sequence (P15823 whole entry): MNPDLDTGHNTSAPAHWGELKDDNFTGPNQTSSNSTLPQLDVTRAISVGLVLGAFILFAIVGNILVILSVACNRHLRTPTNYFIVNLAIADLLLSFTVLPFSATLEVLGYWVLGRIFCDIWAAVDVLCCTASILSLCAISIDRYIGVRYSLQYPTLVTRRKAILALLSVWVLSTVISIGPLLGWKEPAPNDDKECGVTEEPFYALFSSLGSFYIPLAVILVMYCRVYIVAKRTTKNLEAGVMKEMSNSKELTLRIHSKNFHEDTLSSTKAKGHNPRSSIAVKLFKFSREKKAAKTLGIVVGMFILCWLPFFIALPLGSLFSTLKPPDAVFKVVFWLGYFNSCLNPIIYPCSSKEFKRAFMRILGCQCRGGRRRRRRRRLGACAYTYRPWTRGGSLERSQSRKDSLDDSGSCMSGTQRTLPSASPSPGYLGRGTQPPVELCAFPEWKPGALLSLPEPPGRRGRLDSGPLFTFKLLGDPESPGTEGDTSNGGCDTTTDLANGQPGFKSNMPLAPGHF
T3 sequence (P23944 whole entry): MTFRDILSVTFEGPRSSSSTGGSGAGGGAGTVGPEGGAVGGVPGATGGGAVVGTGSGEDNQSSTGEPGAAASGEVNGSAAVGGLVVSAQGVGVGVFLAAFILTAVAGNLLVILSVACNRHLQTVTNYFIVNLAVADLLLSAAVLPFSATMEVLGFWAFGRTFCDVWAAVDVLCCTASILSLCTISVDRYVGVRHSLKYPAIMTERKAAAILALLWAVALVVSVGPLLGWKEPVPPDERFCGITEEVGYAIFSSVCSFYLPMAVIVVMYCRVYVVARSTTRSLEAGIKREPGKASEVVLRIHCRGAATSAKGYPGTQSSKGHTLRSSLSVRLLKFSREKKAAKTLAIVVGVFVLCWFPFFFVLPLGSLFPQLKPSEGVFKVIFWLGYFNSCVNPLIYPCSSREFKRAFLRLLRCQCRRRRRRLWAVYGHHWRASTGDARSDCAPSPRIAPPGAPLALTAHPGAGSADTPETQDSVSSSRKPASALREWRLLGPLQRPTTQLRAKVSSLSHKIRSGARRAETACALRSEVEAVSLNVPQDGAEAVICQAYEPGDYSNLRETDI
T3 sequence (P43140 whole entry): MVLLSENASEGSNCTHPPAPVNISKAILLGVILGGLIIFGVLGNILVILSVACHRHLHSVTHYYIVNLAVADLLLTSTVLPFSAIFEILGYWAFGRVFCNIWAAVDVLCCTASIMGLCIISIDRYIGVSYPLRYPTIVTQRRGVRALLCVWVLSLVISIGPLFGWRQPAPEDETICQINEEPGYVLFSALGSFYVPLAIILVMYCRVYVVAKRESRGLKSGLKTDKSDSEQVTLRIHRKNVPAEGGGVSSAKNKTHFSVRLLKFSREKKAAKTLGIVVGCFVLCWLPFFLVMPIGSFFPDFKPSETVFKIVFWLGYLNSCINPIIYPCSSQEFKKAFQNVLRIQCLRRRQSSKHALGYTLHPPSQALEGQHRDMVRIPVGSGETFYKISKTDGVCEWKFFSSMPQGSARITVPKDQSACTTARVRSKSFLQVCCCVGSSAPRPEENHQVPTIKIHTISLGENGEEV
Briefly: Inhibitory concentration required against alpha-1 adrenergic receptor in rat cortex using [3H]-WB- 4101.

The target of experiment [10] is D(2) dopamine receptor (Rattus norvegicus, UniProt P61169). Briefly: Inhibitory concentration required against Dopamine receptor D2 in rat striatum. Type of experiment: tissue-based.
D(2) dopamine receptor, sequence (P61169 whole entry): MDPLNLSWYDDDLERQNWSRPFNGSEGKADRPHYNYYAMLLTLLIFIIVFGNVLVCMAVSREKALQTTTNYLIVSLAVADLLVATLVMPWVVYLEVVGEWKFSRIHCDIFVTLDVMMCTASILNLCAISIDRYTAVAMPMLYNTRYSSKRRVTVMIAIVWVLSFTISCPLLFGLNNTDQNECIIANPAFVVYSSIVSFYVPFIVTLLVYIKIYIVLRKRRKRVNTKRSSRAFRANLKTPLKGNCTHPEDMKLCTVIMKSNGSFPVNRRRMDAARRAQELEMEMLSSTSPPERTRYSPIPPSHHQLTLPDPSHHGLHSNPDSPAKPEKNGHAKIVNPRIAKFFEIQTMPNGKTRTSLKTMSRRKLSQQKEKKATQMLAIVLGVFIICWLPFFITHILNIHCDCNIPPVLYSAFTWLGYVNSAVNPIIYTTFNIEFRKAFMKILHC
The subject of experiment [11] is Rattus norvegicus. Briefly: In vivo motor activity determined in rat at 0.1 mg/kg of ip administration. Type of experiment: functional. The note with it: route intraperitoneal. The method, boiled down: (§2)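 Rat social interaction paradigm with total motor activity counts recorded in the same session. All compounds were given ip, with a saline-treated control group. Combination arms gave a 0.1 mg/kg agent together with a second agent at 1 mg/kg, both ip. Social interaction time (s) and motor counts are reported as mean ± SEM, with significance tested against saline control.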

Experiment [12] has as its system Rattus norvegicus. Briefly: Social interaction time determined in vivo in rat at 0.1 mg/kg of ip administration. The note with it: route intraperitoneal. Type of experiment: functional. The method, boiled down: as §2
Experiment [13] deals with Sodium-dependent serotonin transporter (Rattus norvegicus, UniProt P31652). Briefly: Inhibitory concentration required against 5-HT uptake in rat cortex.
Sodium-dependent serotonin transporter, sequence (P31652 whole entry): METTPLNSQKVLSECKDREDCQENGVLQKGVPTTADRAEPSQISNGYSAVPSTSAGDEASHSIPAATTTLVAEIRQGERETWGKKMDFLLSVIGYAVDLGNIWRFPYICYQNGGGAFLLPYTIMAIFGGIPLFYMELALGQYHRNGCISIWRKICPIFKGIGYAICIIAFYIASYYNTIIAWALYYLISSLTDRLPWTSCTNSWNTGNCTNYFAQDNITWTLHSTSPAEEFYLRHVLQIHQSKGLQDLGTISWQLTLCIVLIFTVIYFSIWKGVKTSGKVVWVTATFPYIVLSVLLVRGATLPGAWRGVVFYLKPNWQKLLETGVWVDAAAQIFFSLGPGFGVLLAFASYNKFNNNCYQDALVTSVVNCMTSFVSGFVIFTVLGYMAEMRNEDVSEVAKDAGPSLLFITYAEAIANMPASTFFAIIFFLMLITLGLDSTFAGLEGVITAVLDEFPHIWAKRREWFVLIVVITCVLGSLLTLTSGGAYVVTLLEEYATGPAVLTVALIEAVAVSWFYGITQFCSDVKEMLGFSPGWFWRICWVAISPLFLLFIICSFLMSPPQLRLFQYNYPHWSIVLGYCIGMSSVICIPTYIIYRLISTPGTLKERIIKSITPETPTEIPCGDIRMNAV
The subject of experiment [14] is Rattus norvegicus. Briefly: In vivo motor activity determined in rat at 1 mg/kg of ip administration. Type of experiment: functional. The following applies: route intraperitoneal. The procedure, abridged:
as §2

The subject of experiment [15] is Rattus norvegicus. Briefly: Social interaction time determined in vivo in rat at 1 mg/kg of ip administration. Type of experiment: functional. The following applies: route intraperitoneal. The procedure, abridged:
as §2

The source of these data is ChEMBL document CHEMBL1136272, “Development of a presynaptic 5-HT1A antagonist” (Bioorg Med Chem Lett, 2003).

As usually defined, the IC50 is the midpoint of a concentration-inhibition curve.

In turn, `CN1C(=O)CN=C(c2ccccc2)c2cc(Cl)ccc21` [DIAZEPAM] returned a Motor activity in experiment [1] of 5100 Counts. The Time in experiment [2] is given as 120 s.
For the compound `CN1C(=O)CN=C(c2ccccc2)c2cc(Cl)ccc21.COc1cccc(CN2CCN(C3CCC(O)(c4ccc5c(c4)OCO5)CC3)CC2)c1` (configuration not stated), in [3], the Motor activity is listed as 4900 Counts. For the same compound, the Time in experiment [4] was determined as 113 s.
For the compound `OC1(c2ccc3c(c2)OCO3)CCC(N2CCN(Cc3ccccc3)CC2)CC1` (configuration not stated), the IC50 was 0.02 µM in experiment [5]; more than 1 µM in experiment [6]; 11 µM in [7]; 0.41 µM in experiment [8]; 0.7 µM in [9]; 1.7 µM in experiment [10]. The IC50 in experiment [13] was more than 1 µM. Also, the Motor activity in experiment [11] was 4700 Counts. Moreover, the Time in experiment [12] is listed as 104 s.
In the case of `COc1cccc(CN2CCN(C3CCC(O)(c4ccc5c(c4)OCO5)CC3)CC2)c1` (configuration not stated), the IC50 was 0.0022 µM in experiment [5]; more than 100 µM in [6]; 28 µM in [7]; 1.1 µM in [8]; 1.5 µM in experiment [9]; 4.8 µM in experiment [10]. This compound also displayed an IC50 in [13] of 3 µM. In addition, in [14], the Motor activity is 5140 Counts. The Time in [15] is recorded as 65 s.
